Experimental data of several laboratories.
Lines come from different studies, so protocols differ.

CC1=NN(CNc2ccc(C(=O)O)cc2)C(=O)C1=NNn1c(-c2ccccc2)nc2ccccc2c1=O  MIC (Vibrio cholerae; microbial growth, broth dilution; 24 h): 50.5 µM
CC(=O)C1=C(O)C(CC(C)C)NC1=O (stereo not drawn)  MIC (Stenotrophomonas maltophilia; microbial growth; ATCC13637): > 200 µg/mL
CCCCCCCCCCCC(=O)CP(=O)(O)O  MIC (Bacillus anthracis; microbial growth; STERNE34F2): 50 µg/mL
CC(C=CC(O)=C1C(=O)CNC1=O)=CC(C)C1OC2(C)OC(C(O)C=C2C)C1C (stereo not drawn)  MIC (Bacillus anthracis; microbial growth; 34F2): 25 µM
CCOC(=O)Nc1ccc(NCc2ccc(F)cc2)cc1N  ED50 (MES seizures; rat; intraperitoneal): 4.01 mg/kg
O=C(CCCCC1CCCCC1)CP(=O)(O)O  MIC (Bacillus anthracis; microbial growth; STERNE34F2): 200 µg/mL
CN[C@H](CC(C)C)C(=O)N[C@H]1C(=O)N[C@@H](CC(N)=O)C(=O)N[C@H]2C(=O)N[C@H]3C(=O)N[C@H](C(=O)N[C@H](C(=O)O)c4cc(O)cc(O)c4-c4cc3ccc4O)[C@H](O)c3ccc(c(Cl)c3)Oc3cc2cc(c3O[C@@H]2O[C@H](CO)[C@@H](O)[C@H](O)[C@H]2O[C@H]2C[C@](C)(N)[C@H](O)[C@H](C)O2)Oc2ccc(cc2Cl)[C@H]1O  MIC (Streptococcus pyogenes; microbial growth): 0.25 µg/mL
CCCCCCCCCCCCCCCC(=O)CP(=O)(O)O  MIC (Bacillus anthracis; microbial growth; STERNE34F2): 1.56 µg/mL
O=C1NN=C(N=Cc2ccccc2)C1=NNn1c(-c2ccccc2)nc2ccccc2c1=O  MIC (Vibrio cholerae; microbial growth, broth dilution; 24 h): 114 µM
CC(C)[C@H](N)C(=O)OCCCCCn1cnc2nc(NCc3ccc(Cl)c(Cl)c3)[nH]c(=O)c21  MIC (Bifidobacterium; microbial growth, agar dilution; 48 h): 32 µg/mL
COc1ccc(OS(=O)(=O)NC(=O)CCCCc2ccccc2)cc1  MIC (Bacillus anthracis; microbial growth; STERNE34F2): 200 µg/mL
OC[C@H]1O[C@@H](n2cnc3c(NC4CCCC4)ncnc32)[C@H](O)[C@@H]1O  ED50 (MES seizures; rat; oral): > 10 mg/kg
COc1ccc2cc1Oc1cc(ccc1OC)CCC(N[C@@H]1CCCc3ccccc31)CCCC2 (stereo partly drawn)  MIC (Streptococcus pyogenes; microbial growth, broth dilution; ATCC700294): > 100 µg/mL
CC1=NN(CNC(=O)c2ccccc2)C(=O)C1=NNn1c(-c2ccccc2)nc2ccccc2c1=O  MIC (Vibrio cholerae; microbial growth, broth dilution; 24 h): 51.9 µM
O=C(O)CCCCCCCCCCCCCCCc1ccccc1  IC50 (Leishmania infantum; parasite growth; mouse Splenocyte; 72 h, intracellular, amastigote): 3 to 6 µM
CCCCCCCC/C=C\CCCCCCCCNC(=O)CP(=O)(O)O  MIC (Bacillus anthracis; microbial growth; STERNE34F2): 0.1 µg/mL
O=C1NN=C(N=Cc2ccccc2O)C1=NNn1c(-c2ccccc2)nc2ccccc2c1=O  MIC (Vibrio cholerae; microbial growth, broth dilution; 24 h): 55.4 µM
CN[C@@H]1[C@H](O)[C@H](NC)[C@H]2O[C@@]3(O)C(=O)C[C@@H](C)O[C@H]3O[C@@H]2[C@H]1O  MIC (Bacillus anthracis; microbial growth; STERNE34F2): 25 µg/mL
